SENP1 inh – human SENP1 catalytic domain inhibitors, primary screen, biochemical, FRET, uHTS; Sentrin-specific protease 1 (Homo sapiens), Q9P0U3; recombinant SENP1 catalytic domain, CyPet-SUMO1-YPet FRET cleavage; inhibition, % at 10 µM; 0.21% of 360,000 active; AID 624204, 2012;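 active = inhibition at least 30% at 10 µM, raw YFP signal under a set limit, fluorescence ratio 0.5 to 1.5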
Target sequence (Q9P0U3 419-644 limits assumed): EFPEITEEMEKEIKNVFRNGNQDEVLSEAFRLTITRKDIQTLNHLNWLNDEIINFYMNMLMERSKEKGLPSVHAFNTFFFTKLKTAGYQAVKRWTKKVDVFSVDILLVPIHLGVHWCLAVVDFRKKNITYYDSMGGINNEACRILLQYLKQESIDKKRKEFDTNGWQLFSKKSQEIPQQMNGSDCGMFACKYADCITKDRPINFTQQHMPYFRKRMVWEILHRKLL
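system = hSENP1 catalytic domain, recombinant | reagent = SFCypet-SUMO1-SFYpet substrate at 25 nM | doses = one dose per compound, 10 µM, 0.5% DMSO | incubation = enzyme reaction for 50 min at room temperature, dark | measured by = FRET, CFP and YFP emission | controls = no-enzyme low, enzyme-DMSO high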
HSP90 inh – HSP90 inhibitors, primary screen, cell lysate, luminescence | Heat shock protein HSP 90 (rabbit reticulocyte lysate; luciferase refolding) | Rabbit reticulocyte lysate, luciferase refolding luminescence, 3 h | inhibition, % at 5.6 µM | 0.91% of 290,000 active | AID 1789, 2009;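 active = inhibition above the screen-wide mean plus 3 SD, computed separately per campaign, cut at about 16% in these data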;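 note: inhibitors lower the luminescence because luciferase stays unfolded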
SENP6 block – SENP6 protease inhibitors, primary screen, biochemical, luminescence, uHTS; AID 2599, 2010; Recombinant SENP6 catalytic domain, aminoluciferin luminescence; Sentrin-specific protease 6 (Homo sapiens), Q9GZR1; inhibition, % at 10 µM; 1.8% of 330,000 active;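 active = inhibition above about 50% at the single tested dose, limit read from the data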
SENP8 block-1 – SENP8 protease inhibitors, primary screen, biochemical, luminescence. Sentrin-specific protease 8 (Homo sapiens), Q96LD8. purified SENP8, Z-RLRGG-aminoluciferin cleavage. inhibition, % at 10 µM. 1.2% of 330,000 active; in the data active = inhibition above about 50%
Target sequence (Q96LD8 whole entry, looked up): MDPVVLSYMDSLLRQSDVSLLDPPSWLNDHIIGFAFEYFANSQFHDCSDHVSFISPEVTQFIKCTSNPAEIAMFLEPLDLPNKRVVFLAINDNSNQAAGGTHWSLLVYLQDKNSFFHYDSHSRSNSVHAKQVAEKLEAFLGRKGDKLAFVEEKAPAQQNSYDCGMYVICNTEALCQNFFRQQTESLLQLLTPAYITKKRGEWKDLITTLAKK
SENP7 inh – SENP7 protease inhibitors, primary screen, biochemical, luminescence, uHTS; Sentrin-specific protease 7 (Homo sapiens), Q9BQF6; inhibition, % at 5 µM; recombinant SENP7, Z-RLRGG-aminoluciferin luminescence, 40 min; AID 434973, 2010; 1.5% of 330,000 active;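 active = inhibition above about 50% at the single test dose, limit read from the data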
SENP8 block-2 – human SENP8 protease inhibitors, primary screen, biochemical, fluorescence, Nedd8 protein substrate, uHTS | AID 602440, 2012 | 0.64% of 360,000 active | Sentrin-specific protease 8 (Homo sapiens), Q96LD8 | inhibition, % at 20 µM | recombinant SENP8; in the data active = inhibition mostly above about 40%, no sharp cut-off; inactive = mostly below about 27%
SENP8 conf – SENP8 protease inhibitors, retest, confirmation, biochemical, luminescence, single concentration | 40% of 6,200 active | inhibition, % at 12.5 µM | Recombinant SENP8, Z-RLRGG-aminoluciferin luminescence, 60 min | shares compounds with SENP7 inh;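 active = mean inhibition across replicates above about 50%, limit read from the data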
SENP6 conf – SENP6 protease inhibitors, confirmation, biochemical, luminescence, single concentration; inhibition, % at 12.5 µM; recombinant SENP6, Z-RLRGG-aminoluciferin luminescence; AID 488915, 2010; 58% of 6,200 active; shares compounds with SENP7 inh
SENP7 conf – SENP7 protease inhibitors, retest, confirmation, biochemical, luminescence, single concentration | shares compounds with SENP7 inh | recombinant SENP7, Z-RLRGG-aminoluciferin luminescence, 40 min | inhibition, % at 12.5 µM | 69% of 6,200 active
Casp3 select – caspase-3 protease inhibitors, confirmation, selectivity assay for SENP inhibitor project, biochemical, single concentration | shares compounds with SENP7 inh | purified caspase-3, Z-DEVD-aminoluciferin luminescence, 60 min | inhibition, % at 12.5 µM | 60% of 6,200 active | AID 488918, 2010;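 active = mean inhibition above about 50%, limit read from the data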
Target sequence (P42574 28-227 limits assumed): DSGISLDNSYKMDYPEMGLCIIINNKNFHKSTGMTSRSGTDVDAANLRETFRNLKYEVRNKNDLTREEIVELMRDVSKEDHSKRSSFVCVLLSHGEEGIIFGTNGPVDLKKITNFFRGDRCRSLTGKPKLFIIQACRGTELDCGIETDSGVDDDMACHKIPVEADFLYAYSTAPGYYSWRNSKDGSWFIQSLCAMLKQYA
Luc interf – interferes with luciferase luminescence in SENP counter-screen. 39% of 6,200 active. shares compounds with SENP7 inh. AID 488919. inhibition, % at 12.5 µM. Pre-incubated SENP8/Z-RLRGG-aminoluciferin, luciferase luminescence interference;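 active = mean inhibition above about 50% when retested at one dose, limit read from the data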
Of the large screens only hits and unclear results are named; the others gave an inactive call (follow-up assays come after a bar, where shown). This is a sample that favours compounds with a hit; in the whole collection about 2.9% have one here.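 Rule for the calls, unless noted: active = mean inhibition above about 50% in the one-dose retest (limit read from the data); inactive = the rest.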

COc1cc(/C=N/NC(=O)c2ccncc2)c([N+](=O)[O-])cc1OC	none
COc1cccc2sc3cc(C#Cc4ccccn4)ccc3c(=O)c12	none (no result: HSP90 inh)
COc1ccc(NC(=O)c2cnn(-c3ccccc3)c2C)cc1	SENP6 block 90, SENP8 block-1 80, SENP7 inh 90 | SENP8 conf inactive | SENP6 conf 82 | SENP7 conf 97 | Casp3 select 92 | Luc interf 56
COc1ccc(Nc2nc3ccccc3n2C)cc1	SENP6 block 56 | SENP8 conf inactive | SENP6 conf inactive | SENP7 conf 69 | Casp3 select 72 | Luc interf inactive
COc1ccc(/C=C/C2=NN(C)C(=O)CC2)cc1	SENP6 block 78.4, SENP8 block-1 69.1, SENP7 inh 83.4 | SENP8 conf 80.9 | SENP6 conf 79.9 | SENP7 conf 93.9 | Casp3 select 92.6 | Luc interf 80.1
COc1cccc2oc3ccc(C#Cc4ccccn4)cc3c(=O)c12	HSP90 inh 17, SENP6 block 100, SENP8 block-1 94, SENP7 inh 100 | SENP8 conf 73 | SENP6 conf 90 | SENP7 conf 100 | Casp3 select 91 | Luc interf 75
COc1ccc(CC(=O)Nc2ccc(-c3cn4ccccc4n3)cc2)cc1	none
CC1=NN(c2ccccc2)C(=O)C1N=Nc1cccc(O)c1 (stereo not given)	none
Cc1ccccc1C(=O)Oc1ccc2ccc(O)cc2c1	SENP6 block 73, SENP8 block-1 59, SENP7 inh 59 | SENP8 conf inactive | SENP6 conf 76 | SENP7 conf 84 | Casp3 select inactive | Luc interf inactive
O=C(COC(=O)c1ccc([N+](=O)[O-])s1)Nc1ccc(Cl)cn1	SENP6 block 64.5 | SENP8 conf inactive | SENP6 conf inactive | SENP7 conf inactive | Casp3 select inactive | Luc interf inactive
CC(=O)Nc1cccc(C(=O)OCC(=O)c2ccccc2Cl)c1	SENP7 inh 61 | SENP8 conf 72 | SENP6 conf inactive | SENP7 conf 89 | Casp3 select 70 | Luc interf 74
COc1ccc2oc(=N)c(C(=O)Nc3ccccc3Cl)cc2c1	SENP7 inh 61 | SENP8 conf inactive | SENP6 conf inactive | SENP7 conf inactive | Casp3 select inactive | Luc interf inactive
O=C(Nc1ccccc1)C(=O)Nc1ccc2c(c1)N(C(=O)C1CC1)CCC2	SENP6 block 98.0, SENP8 block-1 96.2, SENP7 inh 99.4 (no result: HSP90 inh) | SENP8 conf 55.8 | SENP6 conf 100.2 | SENP7 conf 102.8 | Casp3 select 98.4 | Luc interf inactive
Clc1cccc(-c2nnc(-c3ccccc3)o2)c1	SENP6 block 95.0, SENP8 block-1 91.8, SENP7 inh 93.9 | SENP8 conf 93.2 | SENP6 conf 96.6 | SENP7 conf 101.5 | Casp3 select 94.0 | Luc interf 94.5
Cc1ccc(OCC(=O)O/N=C(\N)Cc2ccc([N+](=O)[O-])cc2)cc1C	none
Cc1c(Cl)cnc(NC(=O)COC(=O)c2ccc([N+](=O)[O-])s2)c1Cl	SENP6 block 71.4 | SENP8 conf inactive | SENP6 conf 75.7 | SENP7 conf inactive | Casp3 select inactive | Luc interf inactive
C/C(=N/OC(=O)c1ccc(C)cc1)c1cccs1	SENP6 block 97, SENP8 block-1 98, SENP7 inh 100 | SENP8 conf 98 | SENP6 conf 99 | SENP7 conf 102 | Casp3 select 97 | Luc interf 97
Cc1ccc(CNc2nc3ccccc3n2C)cc1	SENP6 block 78, SENP8 block-1 59, SENP7 inh 72 | SENP8 conf 61 | SENP6 conf 62 | SENP7 conf 91 | Casp3 select 88 | Luc interf 75
O=C(NS(=O)(=O)Oc1ccc(Cl)cc1)OC[C@@H]1CCCN2CCCC[C@H]12	none
Nc1ccccc1-c1nnc(-c2ccc(-c3ccccc3)cc2)o1	SENP8 block-1 76.8, SENP7 inh 96.2 | SENP8 conf inactive | SENP6 conf inactive | SENP7 conf inactive | Casp3 select 51.1 | Luc interf inactive
CC1(C(=O)Nc2ccc3c(c2)OCCO3)CCN1Cc1ccc(-c2ccccn2)cc1 (stereo not given)	none (no result: HSP90 inh, SENP6 block, SENP8 block-1, SENP7 inh)
CN(C)S(=O)(=O)N1CCN(CC(=O)Nc2ccc(F)cc2)CC1	none
CCCCC1CN2CCc3c([nH]c4ccccc34)C2(C)C1 (stereo not given)	none
CN(C)CCCNC(=O)c1ccc(Cl)c(S(=O)(=O)N(C)c2ccccc2)c1	none
CCOC(=O)c1ccc(NCc2nc3ccccc3n2C)cc1	SENP8 block-1 61, SENP7 inh 79 | SENP8 conf 82 | SENP6 conf 83 | SENP7 conf 96 | Casp3 select 86 | Luc interf 83
C(=N\Nc1nc(-c2ccccc2)cs1)/c1ccco1	SENP6 block 72, SENP8 block-1 54 | SENP8 conf 65 | SENP6 conf 66 | SENP7 conf 87 | Casp3 select inactive | Luc interf 58
CC1=CC2(C)NC(=O)C(C)C12 (stereo not given)	none (no result: HSP90 inh, SENP6 block, SENP8 block-1, SENP7 inh)
COc1cccc(C(NC(C)=O)c2nc(-c3cccs3)cs2)c1 (stereo not given)	none (no result: HSP90 inh, SENP6 block, SENP8 block-1, SENP7 inh)
COc1cccc(C(=O)Nc2ccc(F)c(F)c2F)c1	SENP7 inh 51 | SENP8 conf inactive | SENP6 conf inactive | SENP7 conf 77 | Casp3 select 70 | Luc interf 53
FC(F)(F)c1nc2cc3nc4ccccc4[nH]c3cc2n1	SENP6 block 54.0 | SENP8 conf 66.9 | SENP6 conf 64.9 | SENP7 conf 86.0 | Casp3 select 80.5 | Luc interf 69.6
Cc1c(C(=O)Nc2cccc([N+](=O)[O-])c2)cnn1-c1ccccc1	SENP6 block 67, SENP7 inh 56 | SENP8 conf 51 | SENP6 conf inactive | SENP7 conf 81 | Casp3 select inactive | Luc interf 58
Cc1nc([N+](=O)[O-])c(Br)n1Cc1ccc(Cl)c(Cl)c1	none (no result: SENP6 block, SENP8 block-1, SENP7 inh)
